Experimental data reported in ChEMBL document CHEMBL1127530 (J Med Chem, 1994).

Experiments:
NIH3T3 = assay: Cytotoxic effect on 3T3 cells; format: functional, cell-based; conditions: Mus musculus
Summary of the method: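 3T3 parental fibroblasts, 2 × 10^4 cells in DMEM with 10% fetal calf serum; compounds dissolved or suspended in DMF or DMSO, final solvent ≤0.5% v/v. Value is the mean of two determinations.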

ANN-1 = assay: Cytotoxic effect on v-abl transformed murine ANN-1 cells; format: functional, cell-based; conditions: Mus musculus
Summary of the method: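 Abelson virus-transformed ANN-1 murine fibroblasts expressing the gag-abl tyrosine kinase, 2 × 10^4 cells in DMEM with 10% fetal calf serum; compounds in DMF or DMSO, final solvent ≤0.5% v/v. Value is the mean of two determinations.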

MCF7 = assay: Cytotoxic effect on MCF-7 human breast carcinoma cells; format: functional, cell-based
WiDr = assay: Cytotoxic effect on WiDr human colon cells; format: functional, cell-based
HFF [1] = assay: Inhibition of PDGF-induced mitogenesis in human foreskin fibroblasts; format: functional, cell-based
HFF [2] = assay: (§1) Inhibition of EGF-induced mitogenesis in human foreskin fibroblasts; format: functional, cell-based
HFF [3] = assay: as §1; format: functional, cell-based; remark: listed apart in the source
[4] = target: Epidermal growth factor receptor (Homo sapiens) (UniProt P00533); conditions: A-431, 150 uM
Sequence of Epidermal growth factor receptor (Homo sapiens) (P00533 whole entry): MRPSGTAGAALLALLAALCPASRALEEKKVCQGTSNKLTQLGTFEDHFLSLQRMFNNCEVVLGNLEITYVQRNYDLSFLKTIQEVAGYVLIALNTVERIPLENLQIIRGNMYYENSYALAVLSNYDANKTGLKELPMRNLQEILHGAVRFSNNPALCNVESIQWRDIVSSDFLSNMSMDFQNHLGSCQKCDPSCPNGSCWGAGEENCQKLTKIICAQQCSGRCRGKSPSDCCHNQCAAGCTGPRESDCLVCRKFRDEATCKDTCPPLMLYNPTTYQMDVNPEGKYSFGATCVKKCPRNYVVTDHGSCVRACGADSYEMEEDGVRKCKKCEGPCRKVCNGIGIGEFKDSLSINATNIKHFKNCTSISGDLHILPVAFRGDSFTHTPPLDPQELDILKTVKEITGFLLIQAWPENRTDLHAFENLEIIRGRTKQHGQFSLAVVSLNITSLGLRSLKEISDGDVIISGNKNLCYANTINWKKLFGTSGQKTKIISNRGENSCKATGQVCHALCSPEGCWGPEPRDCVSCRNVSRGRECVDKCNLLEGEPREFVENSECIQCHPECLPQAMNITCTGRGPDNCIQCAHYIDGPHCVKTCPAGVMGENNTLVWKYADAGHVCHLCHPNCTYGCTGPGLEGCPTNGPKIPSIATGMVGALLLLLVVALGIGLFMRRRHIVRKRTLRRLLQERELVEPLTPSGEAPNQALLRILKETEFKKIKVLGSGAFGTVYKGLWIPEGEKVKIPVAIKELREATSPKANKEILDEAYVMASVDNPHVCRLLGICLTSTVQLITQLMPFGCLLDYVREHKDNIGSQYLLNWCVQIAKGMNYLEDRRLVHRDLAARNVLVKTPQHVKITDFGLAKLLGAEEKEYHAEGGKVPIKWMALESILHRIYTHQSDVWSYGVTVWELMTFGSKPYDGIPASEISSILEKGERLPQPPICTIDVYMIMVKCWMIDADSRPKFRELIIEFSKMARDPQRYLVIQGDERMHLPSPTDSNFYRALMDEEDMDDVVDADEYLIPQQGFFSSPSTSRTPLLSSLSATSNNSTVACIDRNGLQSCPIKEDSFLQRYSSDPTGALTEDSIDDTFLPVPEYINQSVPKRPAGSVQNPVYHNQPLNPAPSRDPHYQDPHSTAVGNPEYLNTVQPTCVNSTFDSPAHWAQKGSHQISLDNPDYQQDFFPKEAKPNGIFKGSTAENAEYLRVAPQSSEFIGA

inhibition [4] [%] | SMILES | IC50 (NIH3T3) [µM] | IC50 (ANN-1) [µM] | IC50 (MCF7) [µM] | IC50 (WiDr) [µM] | IC50 (HFF [1]) [µM] | IC50 (HFF [2]) [µM] | IC50 (HFF [3]) [µM]
– | O=c1c(-c2ccc(O)cc2)coc2cc(O)cc(O)c12 [GENISTEIN] | 24 | 8 | 15.1 | 27.7 | – | – | –
– | CC/C(=C(/CC)c1ccc(O)cc1)c1ccc(O)cc1 [DIETHYLSTILBESTROL] | 2.5 | 3 | 5 | – | – | – | –
– | O=c1c(O)c(-c2ccc(O)c(O)c2)oc2cc(O)cc(O)c12 [QUERCETIN] | 39.5 | 32.5 | 24 | 40.2 | 100 | – | –
– | Oc1ccc(-c2nc3cc(O)ccc3s2)cc1 | 25 | 25.5 | 41.4 | 62.2 | – | – | –
– | Oc1cc(O)c2nc(-c3ccc(O)c(O)c3)sc2c1 | 47 | 58.5 | 41.3 | 47.7 | 68 | 7 | 9
– | Oc1cccc(-c2nc3ccc(O)cc3s2)c1 | 30.5 | 17 | 2.7 | 18.3 | – | – | –
– | Oc1ccc(-c2nc3ccccc3s2)cc1 | 71.5 | 77 | 27 | 68.7 | – | – | –
38 | Oc1ccc(-c2nc3cc(O)c(O)cc3s2)cc1O | 56.5 | 32 | 5.1 | 34.2 | – | – | –
– | Oc1ccc(-c2nc3cc(O)c(O)cc3s2)cc1 | 13.5 | 9 | 8.4 | 24.7 | – | – | –
42 | Oc1ccc(-c2nc3ccc(O)cc3s2)cc1 | 11 | 13.5 | 25 | 67.2 | 14 | 13 | 6.5
– | Oc1ccc2nc(-c3ccc(O)c(O)c3)sc2c1 | 6 | 5.5 | 17.6 | 23 | – | – | –
– | Oc1ccc2nc(-c3ccccc3)sc2c1 | 79.5 | 71 | 27.3 | 45.2 | – | – | –
– | Oc1ccc(-c2nc3c(O)cc(O)cc3s2)cc1 | 20 | 21.5 | 33.3 | 31.2 | 20 | 7 | 16
